# Activity calls are given as the source filed them. No cut-off for these calls is given here.
# How the values were obtained:
# Assay type in all cases: cell-based
# [1] = biological target: Transient receptor potential cation channel subfamily V member 4 (Homo sapiens) (UniProt Q9HBA0); assay: Activation of human TRPV4 expressed in HEK293 cells assessed as induction of calcium influx at 100 uM by fluro 4-AM dye-based fluorescence assay
# Method in brief: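 HEK-293 stable overexpressors on gelatin-coated plates are loaded with Fluo 4-AM (1 h, 37 °C), then given probenecid/Trypan Red LHC-9 and 30 min at 37 °C. Treatments are prepared at 3× in LHC9, with 1-min monitoring at 37 °C. Max ΔF/s versus medium only is given as % of the 30 nM GSK1016790A control. Three replicates minimum.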
# [2] = biological target: T1, Transient receptor potential cation channel subfamily V member 3 (Homo sapiens) (UniProt Q8NET8); assay: Activation of human TRPV3 expressed in HEK293 cells assessed as induction of calcium influx at 100 uM by fluro 4-AM dye-based fluorescence assay
# T1 sequence (whole entry): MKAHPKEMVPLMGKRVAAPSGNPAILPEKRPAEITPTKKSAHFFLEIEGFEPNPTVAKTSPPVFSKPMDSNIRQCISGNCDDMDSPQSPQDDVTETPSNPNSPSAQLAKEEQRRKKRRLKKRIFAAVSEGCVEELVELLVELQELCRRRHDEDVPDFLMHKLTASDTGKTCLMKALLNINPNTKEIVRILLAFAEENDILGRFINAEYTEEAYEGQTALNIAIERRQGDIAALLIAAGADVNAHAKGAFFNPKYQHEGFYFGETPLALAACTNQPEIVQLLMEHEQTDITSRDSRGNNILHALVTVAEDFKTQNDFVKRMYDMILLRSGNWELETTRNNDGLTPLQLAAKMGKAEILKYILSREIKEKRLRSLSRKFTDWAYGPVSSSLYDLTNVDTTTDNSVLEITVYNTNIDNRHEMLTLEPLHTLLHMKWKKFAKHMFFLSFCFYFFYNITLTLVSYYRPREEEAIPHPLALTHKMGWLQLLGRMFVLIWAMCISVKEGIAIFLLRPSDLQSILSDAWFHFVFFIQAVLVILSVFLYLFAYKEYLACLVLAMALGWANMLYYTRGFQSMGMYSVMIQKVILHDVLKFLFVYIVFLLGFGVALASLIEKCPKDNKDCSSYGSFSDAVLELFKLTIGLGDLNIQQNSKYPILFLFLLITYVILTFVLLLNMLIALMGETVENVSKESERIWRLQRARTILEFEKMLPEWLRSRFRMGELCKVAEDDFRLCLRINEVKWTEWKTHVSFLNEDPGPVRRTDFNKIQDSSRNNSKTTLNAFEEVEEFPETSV
# Method in brief: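 Confluent HEK-293 cells stably expressing the channel are dye-loaded 1 h at 37 °C, washed, and equilibrated 30 min at 37 °C in LHC-9 with 1 mM probenecid. Compounds are dosed at 3× in calcium assay buffer. The 1-min read at 37 °C gives max ΔF/s over medium, reported as % of the 300 μM carvacrol agonist control. At least three replicates.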
# [3] = biological target: Transient receptor potential cation channel subfamily M member 8 (Homo sapiens) (UniProt Q7Z2W7); assay: Activation of human TRPM8 expressed in HEK293 cells assessed as induction of calcium influx at 100 uM by fluro 4-AM dye-based fluorescence assay
# Sequence of Transient receptor potential cation channel subfamily M member 8 (Homo sapiens) (Q7Z2W7 whole entry, looked up): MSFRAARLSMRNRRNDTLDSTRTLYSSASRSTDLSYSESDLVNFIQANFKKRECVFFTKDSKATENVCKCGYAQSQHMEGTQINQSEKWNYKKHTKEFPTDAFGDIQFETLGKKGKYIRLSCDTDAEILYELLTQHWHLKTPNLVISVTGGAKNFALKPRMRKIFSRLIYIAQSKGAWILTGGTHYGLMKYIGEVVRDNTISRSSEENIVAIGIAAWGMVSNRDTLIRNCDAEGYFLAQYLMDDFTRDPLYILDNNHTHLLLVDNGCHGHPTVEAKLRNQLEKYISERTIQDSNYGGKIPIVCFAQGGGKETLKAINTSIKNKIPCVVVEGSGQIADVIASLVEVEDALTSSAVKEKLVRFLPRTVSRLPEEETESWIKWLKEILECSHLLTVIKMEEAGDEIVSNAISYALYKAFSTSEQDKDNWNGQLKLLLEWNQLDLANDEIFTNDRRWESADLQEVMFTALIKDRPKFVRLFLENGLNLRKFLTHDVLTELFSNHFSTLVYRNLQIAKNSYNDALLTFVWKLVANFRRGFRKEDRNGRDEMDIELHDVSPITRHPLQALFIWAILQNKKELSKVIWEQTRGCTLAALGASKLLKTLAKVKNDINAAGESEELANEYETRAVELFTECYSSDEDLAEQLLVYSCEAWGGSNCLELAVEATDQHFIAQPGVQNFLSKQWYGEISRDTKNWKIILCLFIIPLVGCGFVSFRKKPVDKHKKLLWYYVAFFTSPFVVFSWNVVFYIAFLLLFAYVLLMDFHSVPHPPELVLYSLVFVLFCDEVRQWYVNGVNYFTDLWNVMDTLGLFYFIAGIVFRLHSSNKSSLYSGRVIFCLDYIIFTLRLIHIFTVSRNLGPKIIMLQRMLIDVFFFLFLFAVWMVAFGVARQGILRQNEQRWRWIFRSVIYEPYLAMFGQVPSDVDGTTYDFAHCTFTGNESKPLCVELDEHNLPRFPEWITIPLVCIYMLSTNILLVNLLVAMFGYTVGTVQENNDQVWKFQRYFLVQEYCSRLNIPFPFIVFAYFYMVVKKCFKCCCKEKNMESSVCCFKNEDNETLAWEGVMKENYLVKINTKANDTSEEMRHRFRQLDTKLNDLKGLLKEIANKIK
# Method in brief: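 Uses the same HEK-293 stable-line culture and Fluo 4-AM loading (1 h, 37 °C), followed by the probenecid/Trypan Red LHC-9 wash and 30 min equilibration at 37 °C. Treatment is made at 3× in LHC9. Max ΔF/s is read over 1 min at 37 °C, normalized to medium-only and given as % of the 25 μM icilin control. Three or more replicates.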
# [4] = biological target: Transient receptor potential cation channel subfamily A member 1 (Homo sapiens, UniProt O75762); assay: Activation of human TRPA1 expressed in HEK293 cells assessed as induction of calcium influx at 100 uM by fluro 4-AM dye-based fluorescence assay; conditions: hek293, 100 µM
# Sequence of Transient receptor potential cation channel subfamily A member 1 (O75762 whole entry): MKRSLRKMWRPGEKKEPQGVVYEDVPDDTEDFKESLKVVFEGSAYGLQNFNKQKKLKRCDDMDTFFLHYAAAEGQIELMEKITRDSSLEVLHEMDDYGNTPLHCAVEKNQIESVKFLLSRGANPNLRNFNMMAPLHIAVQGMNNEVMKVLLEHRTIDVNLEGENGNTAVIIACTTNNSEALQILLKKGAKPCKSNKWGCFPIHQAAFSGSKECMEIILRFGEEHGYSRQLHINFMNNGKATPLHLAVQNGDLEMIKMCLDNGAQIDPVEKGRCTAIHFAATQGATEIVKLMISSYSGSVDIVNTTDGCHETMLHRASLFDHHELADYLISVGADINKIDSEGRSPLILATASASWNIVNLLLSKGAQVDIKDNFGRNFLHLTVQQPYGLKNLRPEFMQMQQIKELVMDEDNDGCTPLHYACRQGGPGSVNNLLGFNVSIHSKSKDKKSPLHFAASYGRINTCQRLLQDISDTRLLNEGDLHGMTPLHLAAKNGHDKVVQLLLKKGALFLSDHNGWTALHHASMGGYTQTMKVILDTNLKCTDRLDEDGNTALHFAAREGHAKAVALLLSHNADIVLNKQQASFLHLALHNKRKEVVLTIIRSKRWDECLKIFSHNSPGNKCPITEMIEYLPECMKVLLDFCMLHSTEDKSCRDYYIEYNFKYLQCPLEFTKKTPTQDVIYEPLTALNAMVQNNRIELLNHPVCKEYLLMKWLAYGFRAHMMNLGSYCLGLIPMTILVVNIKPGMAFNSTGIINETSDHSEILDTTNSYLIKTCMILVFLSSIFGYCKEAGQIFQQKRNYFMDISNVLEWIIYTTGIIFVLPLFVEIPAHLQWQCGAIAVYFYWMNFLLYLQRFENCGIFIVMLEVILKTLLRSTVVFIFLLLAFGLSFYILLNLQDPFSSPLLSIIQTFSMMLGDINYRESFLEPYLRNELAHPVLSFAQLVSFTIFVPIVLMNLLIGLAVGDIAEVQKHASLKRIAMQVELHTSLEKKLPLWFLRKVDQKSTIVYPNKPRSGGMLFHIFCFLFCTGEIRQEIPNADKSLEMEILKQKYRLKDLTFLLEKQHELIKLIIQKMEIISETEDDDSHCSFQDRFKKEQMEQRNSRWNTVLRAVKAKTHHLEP
# Method in brief: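 Stable HEK-293 line grown to confluence on gelatin-coated wells (DMEM:F12, 5% FBS, geneticin 300 μg/mL). Cells loaded 1 h at 37 °C with Fluo 4-Direct/LHC-9, washed into LHC-9 with 1 mM probenecid and Trypan Red, then held 30 min at 37 °C. Compound added at 3× in calcium assay buffer. Fluorescence read 1 min at 37 °C as max ΔF/s versus medium only, expressed as % of 250 μM 2,4-ditert-butylphenol response. At least three replicates.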
# [5] = biological target: Transient receptor potential cation channel subfamily V member 1 (Homo sapiens) (UniProt Q8NER1); assay: Activation of human TRPV1 expressed in BEAS-2B cells assessed as induction of calcium influx at 100 uM by fluro 4-AM dye-based fluorescence assay
# Sequence of Transient receptor potential cation channel subfamily V member 1 (Homo sapiens) (Q8NER1 whole entry): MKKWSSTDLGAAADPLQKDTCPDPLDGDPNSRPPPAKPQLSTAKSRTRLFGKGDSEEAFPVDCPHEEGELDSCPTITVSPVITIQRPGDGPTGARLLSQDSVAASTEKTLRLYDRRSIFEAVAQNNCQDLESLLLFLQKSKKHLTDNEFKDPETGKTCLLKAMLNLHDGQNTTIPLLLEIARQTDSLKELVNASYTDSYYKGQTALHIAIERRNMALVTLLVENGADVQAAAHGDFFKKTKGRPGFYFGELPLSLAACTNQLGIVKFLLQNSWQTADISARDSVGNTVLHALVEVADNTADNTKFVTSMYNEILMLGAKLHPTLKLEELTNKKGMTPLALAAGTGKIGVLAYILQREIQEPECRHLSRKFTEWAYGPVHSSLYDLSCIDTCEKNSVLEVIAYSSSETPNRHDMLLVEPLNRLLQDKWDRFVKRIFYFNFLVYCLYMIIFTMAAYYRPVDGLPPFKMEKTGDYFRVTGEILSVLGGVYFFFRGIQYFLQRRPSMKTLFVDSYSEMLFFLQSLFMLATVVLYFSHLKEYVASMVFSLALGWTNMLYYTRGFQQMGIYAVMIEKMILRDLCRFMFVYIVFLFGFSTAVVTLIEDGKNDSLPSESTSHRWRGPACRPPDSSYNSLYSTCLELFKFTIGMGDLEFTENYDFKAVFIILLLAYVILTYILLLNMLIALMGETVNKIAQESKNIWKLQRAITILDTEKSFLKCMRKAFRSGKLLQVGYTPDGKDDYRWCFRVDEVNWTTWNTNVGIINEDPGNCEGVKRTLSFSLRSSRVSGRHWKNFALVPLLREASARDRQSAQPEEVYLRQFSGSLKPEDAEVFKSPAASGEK
# Method in brief: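 TRPV1-overexpressing BEAS-2B cells are loaded with Fluo 4-Direct/LHC-9 at room temperature, washed into LHC-9 containing probenecid and Trypan Red, and incubated 30 min at 37 °C. Test solution is made at 3× in LHC9. Fluorescence is followed 1 min at 37 °C. Max ΔF/s relative to medium is expressed as % of the response to 10 μM capsaicin. Minimum triplicate.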
# Sequence of Transient receptor potential cation channel subfamily V member 4 (Homo sapiens) (Q9HBA0 whole entry): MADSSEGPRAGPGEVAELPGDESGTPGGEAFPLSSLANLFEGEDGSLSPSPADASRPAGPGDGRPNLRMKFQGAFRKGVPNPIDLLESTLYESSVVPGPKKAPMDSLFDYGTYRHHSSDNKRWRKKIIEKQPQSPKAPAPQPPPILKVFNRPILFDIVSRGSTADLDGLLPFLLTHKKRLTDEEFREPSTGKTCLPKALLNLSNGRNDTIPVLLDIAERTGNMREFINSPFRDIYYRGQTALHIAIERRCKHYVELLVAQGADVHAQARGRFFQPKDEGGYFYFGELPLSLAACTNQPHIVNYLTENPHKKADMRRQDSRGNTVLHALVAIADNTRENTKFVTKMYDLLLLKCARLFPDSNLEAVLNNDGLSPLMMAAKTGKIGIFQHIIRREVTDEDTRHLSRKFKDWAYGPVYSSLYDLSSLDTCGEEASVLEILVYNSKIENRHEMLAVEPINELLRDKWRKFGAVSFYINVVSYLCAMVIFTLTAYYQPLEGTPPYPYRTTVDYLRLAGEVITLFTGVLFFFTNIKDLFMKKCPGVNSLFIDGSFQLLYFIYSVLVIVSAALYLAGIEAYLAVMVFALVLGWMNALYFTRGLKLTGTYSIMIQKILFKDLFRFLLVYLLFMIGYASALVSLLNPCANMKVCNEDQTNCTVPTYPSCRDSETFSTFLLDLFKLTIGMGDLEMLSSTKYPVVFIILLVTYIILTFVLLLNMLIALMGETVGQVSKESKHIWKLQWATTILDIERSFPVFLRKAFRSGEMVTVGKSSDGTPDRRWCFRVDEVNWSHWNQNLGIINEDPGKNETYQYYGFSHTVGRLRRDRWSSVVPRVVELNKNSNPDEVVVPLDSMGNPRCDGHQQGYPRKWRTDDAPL
Activity [1],Activity [2],Activity [3],Activity [4],Activity [5],SMILES
inactive,inactive,Active,Active,inactive,CC(C)C[C@@H]1NC(=O)[C@@H](CC(C)C)OC(=O)CCNC(=O)[C@H](Cc2ccccc2)NC(=O)[C@H](CC(C)C)OC1=O
inactive,inactive,Active,Active,inactive,CC(C)C[C@@H]1NC(=O)[C@@H](CC(C)C)OC(=O)CCNC(=O)[C@H](Cc2ccc(O)cc2)NC(=O)[C@H](CC(C)C)OC1=O
